Assay results: ChEMBL document CHEMBL1123985, “Oral absorption of cephalosporin antibiotics. 1. Synthesis, biological properties, and oral bioavailability of 7-(arylacetamido)-3-chloro cephalosporins in animals” (J Med Chem, 1988)
≈ marks a conversion by molar mass, not a printed value.

How the values were obtained:
Klebsiella aerogenes = experiment: Minimum inhibitory concentration against EB17 strain of Enterobacter aerogenes; assay type: functional
[1] = Oral bioavailability in mouse; assay type: ADME, organism-based; conditions: in vivo
Outline: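 Male Cox mice given water and liquid diet overnight; 20 mg/kg in saline (2 mg/mL) sc or orally; urine from collection cages plus bladder contents over 2 h; activity by agar well assay with Bacillus subtilis ATCC 6633. Bioavailability from percent dose excreted in urine after oral vs parenteral dosing.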

Streptococcus pneumoniae [2] = experiment: Minimum inhibitory concentration against Park strain of Streptococcus pneumoniae
[3] = Minimum inhibitory concentration against N9 strain of Shigella sonnei; assay type: functional
Salmonella = experiment: Minimum inhibitory concentration against X514 strain of Salmonella; assay type: functional
[4] = test system: Staphylococcus epidermidis; experiment: Minimum inhibitory concentration against 222 strain of Staphylococcus epidermidis; assay type: functional
Staphylococcus aureus [5] = experiment: Minimum inhibitory concentration against X1.1 strain of Staphylococcus aureus; assay type: functional
Streptococcus pyogenes [6] = experiment: Minimum inhibitory concentration against C203 strain of Streptococcus pyogenes
Escherichia coli = experiment: Minimum inhibitory concentration against EC14 strain Escherichia coli; assay type: functional
Streptococcus pneumoniae [7] = experiment: Minimum inhibitory concentration against park strain of Streptococcus pneumoniae
Staphylococcus aureus [8] = experiment: Minimum inhibitory concentration against S13E strain of Staphylococcus aureus; assay type: functional
[9] = Minimum inhibitory concentration against res 76 strain of Haemophilus influenzae; assay type: functional
Staphylococcus aureus [10] = experiment: Minimum inhibitory concentration against V41 strain of Staphylococcus aureus; assay type: functional
Streptococcus pyogenes [11] = experiment: Minimum inhibitory concentration against Streptococcus pyogenes C203; assay type: functional
[12] = Minimum inhibitory concentration against sens CL strain of Haemophilus influenzae; assay type: functional
Klebsiella pneumoniae = experiment: Minimum inhibitory concentration against X68 strain of Klebsiella pneumoniae; assay type: functional
[13] = test system: Staphylococcus epidermidis; experiment: Minimum inhibitory concentration against Epil strain of Staphylococcus epidermidis; assay type: functional
Staphylococcus aureus [14] = experiment: Minimum inhibitory concentration against 3055 strain of Staphylococcus aureus
Streptococcus pyogenes [15] = experiment: Minimum inhibitory concentration against C203 strain of Streptococcus pyogenes; remark: listed apart in the source

SMILES	MIC (Klebsiella aerogenes) [µg/mL]	bioavailability [1] [%]	MIC (Streptococcus pneumoniae [2]) [µg/mL]	MIC [3] [µg/mL]	MIC (Salmonella) [µg/mL]	MIC [4] [µg/mL]	MIC (Staphylococcus aureus [5]) [µg/mL]	MIC (Streptococcus pyogenes [6]) [µg/mL]	MIC (Escherichia coli) [µg/mL]	MIC (Streptococcus pneumoniae [7]) [µg/mL]	MIC (Staphylococcus aureus [8]) [µg/mL]	MIC [9] [µg/mL]	MIC (Staphylococcus aureus [10]) [µg/mL]	MIC (Streptococcus pyogenes [11]) [µg/mL]	MIC [12] [µg/mL]	MIC (Klebsiella pneumoniae) [µg/mL]	MIC [13] [µg/mL]	MIC (Staphylococcus aureus [14]) [µg/mL]	MIC (Streptococcus pyogenes [15]) [µg/mL]
O=C(Cc1csc(Cl)n1)N[C@@H]1C(=O)N2C(C(=O)O)=C(Cl)CS[C@H]12	> 128	56	0.5 (≈ 1.27 µM)	64 (≈ 162 µM)	8 (≈ 20.3 µM)														
O=C(COc1ccccc1)N[C@@H]1C(=O)N2C(C(=O)O)=CCS[C@H]12	> 128	22	1 (≈ 2.99 µM)	> 128	> 128	0.5 (≈ 1.5 µM)	0.5 (≈ 1.5 µM)	0.25 (≈ 0.748 µM)	32 (≈ 95.7 µM)	0.25 (≈ 0.748 µM)	16 (≈ 47.9 µM)	8 (≈ 23.9 µM)	16 (≈ 47.9 µM)	0.5 (≈ 1.5 µM)	32 (≈ 95.7 µM)	> 128	2 (≈ 5.98 µM)	0.5 (≈ 1.5 µM)	
O=C(Cc1csc2ccc(Cl)cc12)N[C@@H]1C(=O)N2C(C(=O)O)=C(Cl)CS[C@H]12	128 (≈ 289 µM)		0.015 (≈ 0.0338 µM)	128 (≈ 289 µM)	128 (≈ 289 µM)	0.125 (≈ 0.282 µM)	0.03 (≈ 0.0677 µM)	0.03 (≈ 0.0677 µM)	64 (≈ 144 µM)	0.02 (≈ 0.0451 µM)	2 (≈ 4.51 µM)	0.25 (≈ 0.564 µM)	2 (≈ 4.51 µM)	0.015 (≈ 0.0338 µM)	1 (≈ 2.26 µM)	128 (≈ 289 µM)	0.5 (≈ 1.13 µM)	0.06 (≈ 0.135 µM)	
O=C(Cc1ccsc1)N[C@@H]1C(=O)N2C(C(=O)O)=C(Cl)CS[C@H]12	> 128	47	0.125 (≈ 0.348 µM)	32 (≈ 89.2 µM)	1 (≈ 2.79 µM)	1 (≈ 2.79 µM)	0.5 (≈ 1.39 µM)		8 (≈ 22.3 µM)		16 (≈ 44.6 µM)	1 (≈ 2.79 µM)	8 (≈ 22.3 µM)	0.125 (≈ 0.348 µM)	1 (≈ 2.79 µM)	2 (≈ 5.57 µM)	4 (≈ 11.1 µM)		
C=CC1=C(C(=O)O)N2C(=O)[C@@H](NC(=O)Cc3csc(N)n3)[C@H]2SC1	128 (≈ 349 µM)	25	0.5 (≈ 1.36 µM)		2 (≈ 5.46 µM)	1 (≈ 2.73 µM)	1 (≈ 2.73 µM)		4 (≈ 10.9 µM)		16 (≈ 43.7 µM)	2 (≈ 5.46 µM)	8 (≈ 21.8 µM)	0.125 (≈ 0.341 µM)	4 (≈ 10.9 µM)	2 (≈ 5.46 µM)	8 (≈ 21.8 µM)		
CC1=C(C(=O)O)N2C(=O)[C@@H](NC(=O)[C@H](N)c3ccccc3)[C@H]2SC1 [CEPHALEXIN ANHYDROUS]										4 (≈ 11.5 µM)								1 (≈ 2.88 µM)	0.5 (≈ 1.44 µM)
COC1=C(C(=O)O)N2C(=O)[C@@H](NC(=O)Cc3csc(N)n3)[C@H]2SC1	32 (≈ 86.4 µM)	< 5	2 (≈ 5.4 µM)	32 (≈ 86.4 µM)	2 (≈ 5.4 µM)	32 (≈ 86.4 µM)	8 (≈ 21.6 µM)		8 (≈ 21.6 µM)		> 128	8 (≈ 21.6 µM)	32 (≈ 86.4 µM)	0.5 (≈ 1.35 µM)	8 (≈ 21.6 µM)	8 (≈ 21.6 µM)	128 (≈ 346 µM)		
O=C(Cc1ccccc1)N[C@@H]1C(=O)N2C(C(=O)O)=CCS[C@H]12	64 (≈ 201 µM)	12	1 (≈ 3.14 µM)	64 (≈ 201 µM)	8 (≈ 25.1 µM)	1 (≈ 3.14 µM)	1 (≈ 3.14 µM)	0.25 (≈ 0.785 µM)	8 (≈ 25.1 µM)	1 (≈ 3.14 µM)	32 (≈ 101 µM)	1 (≈ 3.14 µM)	16 (≈ 50.3 µM)	0.25 (≈ 0.785 µM)	4 (≈ 12.6 µM)	4 (≈ 12.6 µM)	4 (≈ 12.6 µM)	1 (≈ 3.14 µM)	
O=C(COc1ccc(O)cc1)N[C@@H]1C(=O)N2C(C(=O)O)=C(Cl)CS[C@H]12	> 128	21	0.125 (≈ 0.325 µM)	64 (≈ 166 µM)	64 (≈ 166 µM)	1 (≈ 2.6 µM)	0.5 (≈ 1.3 µM)		64 (≈ 166 µM)		128 (≈ 333 µM)	1 (≈ 2.6 µM)	128 (≈ 333 µM)	0.06 (≈ 0.156 µM)	2 (≈ 5.2 µM)	> 128	16 (≈ 41.6 µM)		
C=CC1=C(C(=O)O)N2C(=O)[C@@H](NC(=O)COc3ccccc3)[C@H]2SC1	> 128	36	0.125 (≈ 0.347 µM)	> 128	> 128	0.5 (≈ 1.39 µM)	0.25 (≈ 0.694 µM)	0.125 (≈ 0.347 µM)	> 128	0.25 (≈ 0.694 µM)	16 (≈ 44.4 µM)	1 (≈ 2.77 µM)	16 (≈ 44.4 µM)	0.125 (≈ 0.347 µM)	4 (≈ 11.1 µM)	> 128	8 (≈ 22.2 µM)	0.25 (≈ 0.694 µM)	
O=C(Cc1ccc(O)cc1)N[C@@H]1C(=O)N2C(C(=O)O)=C(Cl)CS[C@H]12	> 128	14	0.25 (≈ 0.678 µM)	128 (≈ 347 µM)	8 (≈ 21.7 µM)	2 (≈ 5.42 µM)	2 (≈ 5.42 µM)		32 (≈ 86.8 µM)		128 (≈ 347 µM)	2 (≈ 5.42 µM)	16 (≈ 43.4 µM)	0.125 (≈ 0.339 µM)	2 (≈ 5.42 µM)	8 (≈ 21.7 µM)	8 (≈ 21.7 µM)		
Cc1nc(CC(=O)N[C@@H]2C(=O)N3C(C(=O)O)=C(Cl)CS[C@H]23)cs1	> 128	66	1 (≈ 2.67 µM)	64 (≈ 171 µM)	4 (≈ 10.7 µM)														
COCC1=C(C(=O)O)N2C(=O)[C@@H](NC(=O)COc3ccccc3)[C@H]2SC1	> 128	19	0.125 (≈ 0.33 µM)	> 128	> 128	0.25 (≈ 0.661 µM)	0.25 (≈ 0.661 µM)		> 128		32 (≈ 84.6 µM)	2 (≈ 5.29 µM)	0.5 (≈ 1.32 µM)	0.06 (≈ 0.159 µM)	2 (≈ 5.29 µM)	> 128	0.5 (≈ 1.32 µM)		
COC1=C(C(=O)O)N2C(=O)[C@@H](NC(=O)COc3ccccc3)[C@H]2SC1	> 128	14	1 (≈ 2.74 µM)	> 128	> 128	2 (≈ 5.49 µM)	2 (≈ 5.49 µM)		> 128		16 (≈ 43.9 µM)	4 (≈ 11 µM)	32 (≈ 87.8 µM)	1 (≈ 2.74 µM)	4 (≈ 11 µM)	> 128	8 (≈ 22 µM)		
